Measurements as given in publication PMC3313018 (Cancer Chemotherapy and Pharmacology, 2011).
Entries after “also recorded” stand apart in the source; their conditions may differ. Like-named read-outs stand apart in the source and are kept apart here. Marks after values point to notes of the source that are not given here.

Tests used:
[1] = test system: mTOR; conditions: in vitro ref 8; cited from earlier work
[2] = Whole blood and plasma pharmacokinetics; format: in vivo, Japanese patients
Method in brief: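 Cycle 1, oral 20 or 40 mg. Whole blood and plasma sampled predose and 0.5–168 h after the Day 1 dose, predose on Days 15, 18, 22 and 23, and predose to 24 h on Day 26; assayed by HPLC-MS/MS. Tmax, Cmax and Ctrough taken by inspection. […] Accumulation (Day 26/Day 1) from a linear mixed effects model on ln values.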

[3] = test system: sarcoma; conditions: Phase III sarcoma maintenance study, P = 0.0001, stratified log-rank ref 24; cited from earlier work
[4] = test system: non-Japanese patients with refractory or advanced solid cancer; conditions: cited from earlier work; for Maximum tolerated dose (MTD): non-Japanese patients ref 10–13
[5] = test system: metastatic or locally advanced solid tumors; assay: Antitumor activity by RECIST version 1.0; format: in vivo, Japanese patients
Method in brief: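 Exploratory tumour assessment by RECIST v1.0 in refractory metastatic or locally advanced solid tumours. Oral 20 or 40 mg: single dose Day 1, washout ≥6 days, then once daily 5 days on/2 days off on Days 8–28 as inpatients. Later 21-day cycles at 5 days a week until progression or unacceptable toxicity.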

[6] = test system: human tumor cell lines; conditions: in vitro ref 8; cited from earlier work
[7] = test system: Japanese patients with advanced solid tumors; assay: Phase I safety and tolerability: DLTs and adverse events; format: in vivo; conditions: for DLTs / n/N, No. of patients with DLT/No. of patients at the dose level: Cycle 1
Method in brief: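 Open-label, single-centre 3+3 escalation, 20 then 40 mg orally (single dose Day 1, then daily 5 days/week from Day 8). DLT window was the first 28-day cycle, counting drug-related Grade 4 neutropenia >5 days, febrile (>38.5°C) Grade 3–4 neutropenia, Grade 4 thrombocytopenia, and Grade 3–4 non-haematologic toxicity with exceptions. Adverse events graded by CTCAE v3.0 over all cycles. Dose intensity <75% excluded from DLT evaluation.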

[8] = All patients (n = 13), all cycles
[9] = all patients (n = 13), all cycles

CO[C@H]1C[C@@H]2CC[C@@H](C)[C@@](O)(O2)C(=O)C(=O)N2CCCC[C@H]2C(=O)O[C@H]([C@H](C)C[C@@H]2CC[C@@H](OP(C)(C)=O)[C@H](OC)C2)CC(=O)[C@H](C)/C=C(\C)[C@@H](O)[C@@H](OC)C(=O)[C@H](C)C[C@H](C)/C=C/C=C/C=C/1C [ridaforolimus, Ridaforolimus]
Effect on mTOR activity, in words [1]: inhibited mTOR activity | Time whole blood concentration was below the quantitation limit (<0.2 ng/mL) ([2]; Day 1, after administration of 20 mg): 2 to 4 h | Time whole blood concentration was below the quantitation limit (<0.2 ng/mL) ([2]; Day 1, after administration of 40 mg): 1 to 2 h | Time for mean whole blood C trough to reach steady state ([2]; once daily, 5 days a week): about 1 week | Blood-to-plasma ratio, in words ([2]; plasma vs whole blood concentration): high blood-to-plasma ratio | Accumulation from Day 1 to Day 26 (AUC0–24 h, C max, C trough), in words ([2]; whole blood): moderate accumulation | Accumulation ratio (Day 26/Day 1) AUC0–24 h, geometric mean ratio (90% confidence interval) ([2]; whole blood, 20 mg): 1.51 (1.14, 2.01) | Accumulation ratio (Day 26/Day 1) C max, geometric mean ratio (90% confidence interval) ([2]; whole blood, 20 mg): 1.37 (0.959, 1.97) | Accumulation ratio (Day 26/Day 1) C trough, geometric mean ratio (90% confidence interval) ([2]; whole blood, 20 mg): 2.02 (1.61, 2.52) | Accumulation ratio (Day 26/Day 1) AUC0–24 h, geometric mean ratio (90% confidence interval) ([2]; whole blood, 40 mg): 1.44 (1.05, 1.99) | Accumulation ratio (Day 26/Day 1) C max, geometric mean ratio (90% confidence interval) ([2]; whole blood, 40 mg): 1.01 (0.674, 1.50) | Accumulation ratio (Day 26/Day 1) C trough, geometric mean ratio (90% confidence interval) ([2]; whole blood, 40 mg): 1.76 (1.37, 2.25) | Lag time for systemic absorption ([2]; whole blood, Day 1, 20 and 40 mg): 1 to 4 h | Time at which C max was reached ([2]; whole blood, Days 1 and 26): approximately 4 h | Hazard ratio for progression-free survival vs placebo [3]: 0.72 | DLTs ([4]; 40 mg daily, five times a week, non-Japanese patients ref 17): stomatitis and fatigue | Maximum tolerated dose (MTD) ([4]; daily regimen): 10 mg | Maximum tolerated dose (MTD) ([4]; once daily, five-times-a-week regimen): 40 mg | Number of patients achieving a partial response ([5]; 13 patients, NSCLC and angiosarcoma): Two patients | Number of patients with stable disease for ≥16 weeks ([5]; 13 patients, one thymic cancer, four soft tissue sarcomas): five patients | Duration of stable disease ([5]; Patient 1, Osteosarcoma, 20 mg): 3.7 weeks | Duration of stable disease ([5]; Patient 3, Thymic cancer, 20 mg): 16.3 weeks | Duration of stable disease ([5]; Patient 5, Liposarcoma, 20 mg): 16.1 weeks | Duration of stable disease ([5]; Patient 6, NSCLC (adenocarcinoma), 20 mg): 4.0 weeks | Duration of stable disease ([5]; Patient 7, NSCLC (adenocarcinoma), 20 mg): 4.0 weeks | Duration of stable disease ([5]; Patient 8, Osteosarcoma, 40 mg): 4.0 weeks | Duration of stable disease ([5]; Patient 9, Liposarcoma, 40 mg): 17.3 weeks | Duration of stable disease ([5]; Patient 10, Leiomyosarcoma, 40 mg): 16.3 weeks | Duration of stable disease ([5]; Patient 11, Leiomyosarcoma, 40 mg): 17.1 weeks | Longest tumor diameter on CT ([5]; Patient 13, Day 28, baseline 42 mm): 21 mm | Time until the response ([5]; both patients with partial response): 28 days | Antiproliferative activity, in words [6]: antiproliferative activity against a broad range of human tumor cell lines | Anorexia, drug-related adverse event, Grades 1–2, no. of patients ([7]; 20 mg (n = 7), all cycles): 2 | Constipation, drug-related adverse event, Grades 1–2, no. of patients ([7]; 20 mg (n = 7), all cycles): 3 | Fatigue, drug-related adverse event, Grades 1–2, no. of patients ([7]; 20 mg (n = 7), all cycles): 1 | Hypercholesterolemia, drug-related adverse event, Grades 1–2, no. of patients ([7]; 20 mg (n = 7), all cycles): 3 | Hyperglycemia, drug-related adverse event, Grades 1–2, no. of patients ([7]; 20 mg (n = 7), all cycles): 2 | Hypertriglyceridemia, drug-related adverse event, Grades 1–2, no. of patients ([7]; 20 mg (n = 7), all cycles): 5 | Hypoalbuminemia, drug-related adverse event, Grades 1–2, no. of patients ([7]; 20 mg (n = 7), all cycles): 2 | Interstitial pneumonitis, drug-related adverse event, Grades 1–2, no. of patients ([7]; 20 mg (n = 7), all cycles): 1 | Interstitial pneumonitis, drug-related adverse event, Grades 3–4, no. of patients ([7]; 20 mg (n = 7), all cycles): 0 | Leukopenia, drug-related adverse event, Grades 1–2, no. of patients ([7]; 20 mg (n = 7), all cycles): 1 | Leukopenia, drug-related adverse event, Grades 3–4, no. of patients ([7]; 20 mg (n = 7), all cycles): 1 | Neutropenia, drug-related adverse event, Grades 1–2, no. of patients ([7]; 20 mg (n = 7), all cycles): 1 | Neutropenia, drug-related adverse event, Grades 3–4, no. of patients ([7]; 20 mg (n = 7), all cycles): 2 | Proteinuria, drug-related adverse event, Grades 1–2, no. of patients ([7]; 20 mg (n = 7), all cycles): 3 | Stomatitis, drug-related adverse event, Grades 3–4, no. of patients ([7]; 20 mg (n = 7), all cycles): 1 | Thrombocytopenia, drug-related adverse event, Grades 1–2, no. of patients ([7]; 20 mg (n = 7), all cycles): 2 | Anemia, drug-related adverse event, Grades 1–2, no. of patients ([7]; 40 mg (n = 6), all cycles): 3 | Anemia, drug-related adverse event, Grades 3–4, no. of patients ([7]; 40 mg (n = 6), all cycles): 3 | Anorexia, drug-related adverse event, Grades 1–2, no. of patients ([7]; 40 mg (n = 6), all cycles): 2 | Anorexia, drug-related adverse event, Grades 3–4, no. of patients ([7]; 40 mg (n = 6), all cycles): 1 | Constipation, drug-related adverse event, Grades 1–2, no. of patients ([7]; 40 mg (n = 6), all cycles): 1 | Fatigue, drug-related adverse event, Grades 1–2, no. of patients ([7]; 40 mg (n = 6), all cycles): 3 | Hypercholesterolemia, drug-related adverse event, Grades 1–2, no. of patients ([7]; 40 mg (n = 6), all cycles): 3 | Hyperglycemia, drug-related adverse event, Grades 1–2, no. of patients ([7]; 40 mg (n = 6), all cycles): 2 | Hyperglycemia, drug-related adverse event, Grades 3–4, no. of patients ([7]; 40 mg (n = 6), all cycles): 1 | Hypertriglyceridemia, drug-related adverse event, Grades 1–2, no. of patients ([7]; 40 mg (n = 6), all cycles): 4 | Hypoalbuminemia, drug-related adverse event, Grades 1–2, no. of patients ([7]; 40 mg (n = 6), all cycles): 3 | Interstitial pneumonitis, drug-related adverse event, Grades 1–2, no. of patients ([7]; 40 mg (n = 6), all cycles): 3 | Interstitial pneumonitis, drug-related adverse event, Grades 3–4, no. of patients ([7]; 40 mg (n = 6), all cycles): 0 | Leukopenia, drug-related adverse event, Grades 1–2, no. of patients ([7]; 40 mg (n = 6), all cycles): 2 | Loss of body weight, drug-related adverse event, Grades 1–2, no. of patients ([7]; 40 mg (n = 6), all cycles): 4 | Neutropenia, drug-related adverse event, Grades 1–2, no. of patients ([7]; 40 mg (n = 6), all cycles): 1 | Proteinuria, drug-related adverse event, Grades 1–2, no. of patients ([7]; 40 mg (n = 6), all cycles): 3 | Rash, drug-related adverse event, Grades 1–2, no. of patients ([7]; 40 mg (n = 6), all cycles): 2 | Rash, drug-related adverse event, Grades 3–4, no. of patients ([7]; 40 mg (n = 6), all cycles): 1 | Stomatitis, drug-related adverse event, Grades 1–2, no. of patients ([7]; 40 mg (n = 6), all cycles): 6 | Thrombocytopenia, drug-related adverse event, Grades 1–2, no. of patients ([7]; 40 mg (n = 6), all cycles): 3 | Median time until the onset of stomatitis ([7]; 13 patients): 11 days | Number of patients who discontinued treatment because of adverse events ([7]; 13 patients): Six patients | Number of patients with stomatitis ([7]; 13 patients enrolled): 13 | Number of patients with grade 1 drug-induced interstitial pneumonitis ([7]; 13 patients, 20 and 40 mg): Four patients | Number of patients with dose-limiting toxicities ([7]; 20 and 40 mg, first cycle): Two patients | Anemia, drug-related adverse event, Grades 3–4, no. of patients [7, 8]: 4 | Anorexia, drug-related adverse event, Grades 1–2, no. of patients [7, 8]: 4 | Anorexia, drug-related adverse event, Grades 3–4, no. of patients [7, 8]: 1 | Constipation, drug-related adverse event, Grades 1–2, no. of patients [7, 8]: 4 | Fatigue, drug-related adverse event, Grades 1–2, no. of patients [7, 8]: 4 | Hypercholesterolemia, drug-related adverse event, Grades 1–2, no. of patients [7, 8]: 6 | Hyperglycemia, drug-related adverse event, Grades 1–2, no. of patients [7, 8]: 4 | Hyperglycemia, drug-related adverse event, Grades 3–4, no. of patients [7, 8]: 1 | Hypertriglyceridemia, drug-related adverse event, Grades 1–2, no. of patients [7, 8]: 9 | Hypoalbuminemia, drug-related adverse event, Grades 1–2, no. of patients [7, 8]: 5 | Interstitial pneumonitis, drug-related adverse event, Grades 1–2, no. of patients [7, 8]: 4 | Interstitial pneumonitis, drug-related adverse event, Grades 3–4, no. of patients [7, 8]: 0 | Leukopenia, drug-related adverse event, Grades 1–2, no. of patients [7, 8]: 3 | Leukopenia, drug-related adverse event, Grades 3–4, no. of patients [7, 8]: 1 | Loss of body weight, drug-related adverse event, Grades 1–2, no. of patients [7, 8]: 4 | Neutropenia, drug-related adverse event, Grades 1–2, no. of patients [7, 8]: 2 | Neutropenia, drug-related adverse event, Grades 3–4, no. of patients [7, 8]: 2 | Proteinuria, drug-related adverse event, Grades 1–2, no. of patients [7, 8]: 6 | Rash, drug-related adverse event, Grades 3–4, no. of patients [7, 8]: 1 | Stomatitis, drug-related adverse event, Grades 3–4, no. of patients [7, 8]: 1 | Thrombocytopenia, drug-related adverse event, Grades 1–2, no. of patients [7, 8]: 5 | Time to onset of DLT ([7]; Grade 3 anorexia, 40 mg): 23 days | Time to onset of DLT ([7]; Grade 3 stomatitis, 20 mg): 8 days | Time to onset of DLT ([7]; Grade 3 vomiting, 40 mg): 23 days | DLTs ([7]; Level 1, 20 mg): Grade 3 stomatitis | n/N, No. of patients with DLT/No. of patients at the dose level ([7]; Level 1, 20 mg): 1/6^b | DLTs ([7]; Level 2, 40 mg): Grade 3 anorexia; also recorded: Grade 3 vomiting | n/N, No. of patients with DLT/No. of patients at the dose level ([7]; Level 2, 40 mg): 1/6 | Incidence of hypercholesterolemia related to treatment [7, 9]: 46.2% | Incidence of hypertriglyceridemia related to treatment [7, 9]: 69.2% | Incidence of leucopenia [7, 9]: 30.8% | Incidence of neutropenia [7, 9]: 30.8% | Incidence of proteinuria related to treatment [7, 9]: 46.2% | Incidence of skin rash related to treatment [7, 9]: 61.5% | Incidence of stomatitis related to treatment [7, 9]: 100% | Incidence of thrombocytopenia [7, 9]: 38.5% | Patients requiring a dose reduction ([7]; dose level 2 (40 mg)): None | Interstitial pneumonitis among patients with other cancer types ([7]; eight patients with other cancer types): three cases occurred among eight patients | Interstitial pneumonitis among NSCLC patients ([7]; five patients with NSCLC): one of these five NSCLC patients | Time of occurrence of interstitial pneumonitis after the start of treatment ([7]; four patients): 2–5 months | Tolerability, in words ([7]; oral, once daily 5 days a week): well tolerated up to a dose of 40 mg
